Screens: PubChem BioAssay, several laboratories
SR-BI HDL uptake = mouse SR-BI HDL lipid transfer inhibition | ldlA[mSR-BI] CHO cells, DiI-HDL uptake fluorescence, 3 h | inhibition, % at 12.5 µM | 0.96% of 320,000 active;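 active = mean replicate inhibition of at least 70% and a set share of replicates each scoring 70 or more; inconclusive = meets just one of the two criteria; inactive = fails both criteria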
SR-BI DiI-HDL act = enhances SR-BI lipid uptake from DiI-HDL; CHO ldlA[mSR-BI] cells, DiI-HDL uptake fluorescence, 3 h; 100 = double the neutral-control signal; activation, % at 12.5 µM; 0.096% of 320,000 active; AID 504775;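 active = mean replicate activation of at least 60% and every replicate at or above 60%; inconclusive = mean or all-replicate condition met, but not both; inactive = mean below 60% and not all replicates reaching 60%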
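Material – SR-BI-overexpressing, LDLR-lacking CHO cells · Medium – BSA-supplemented, HEPES-buffered Ham's F12, pH 7.4 · Doses – single concentration · Times – compound with DiI-HDL co-incubation, 3 h at 37 °C · Measured by – bottom-read fluorescence, 550/595 nm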
Rin1 Abl inh = blocks binding of human Rin1 to Abl | P00519+Q13671 | TR-FRET Rin1/Abl binding, biochemical | inhibition, % at 7.35 µM | 0.4% of 360,000 active; in the data active = inhibition above about 5%, passing the limit was not always enough
GRK2 aptamer HTS = human GRK2 inhibition via aptamer displacement; bead flow cytometry, FAM-aptamer displacement from GRK2; inhibition of aptamer binding, % at 10 µM; 0.59% of 330,000 active; AID 488847;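 active = inhibition of aptamer binding above 40%, roughly 3 SD of noise, on plates passing a quality check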;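 note: median bead fluorescence of bound FAM aptamer so fluorescent compounds give negative values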
Numbers stand for hits; – = inactive; ? = inconclusive; · = no result given. Most compounds without a hit are left out; they make up all but 1.9% or so of the library.

SMILES	SR-BI HDL uptake	SR-BI DiI-HDL act	Rin1 Abl inh	GRK2 aptamer HTS
CC(=O)NCCC(=O)Nc1sc2c(c1-c1nc3ccccc3[nH]1)CCCC2	–	–	–	–
CCOc1ccc(/C=C2/C(=N)N3OC(C)=CC3=NC2=O)cc1OC	–	85.5	–	–
CCOc1ccccc1/C=N/NC(=O)Cc1csc(Nc2cccc(C(F)(F)F)c2)n1	·	·	–	–
O=S1(=O)N[C@@H](Cc2ccccc2)COc2ccc(Cl)cc21	·	·	–	·
c1ccc(NN(Cc2ccccn2)c2ccccc2)cc1	·	·	–	·
C/C(=N\NC(=O)c1ccc(C)cc1)c1c(C)[nH]n(-c2ccccc2)c1=O	125	–	–	–
CCN(CC)c1ccc(-n2cc3c(=O)n(C)c(=O)n(C)c3c2)cc1	74	–	–	–
Cc1ccc(C(=O)Oc2ccc3ccc(=O)oc3c2)cc1	–	–	–	–
COc1cccc(CN2CCSCC2)c1OC	–	–	–	–
O=[N+]([O-])c1ccc(O)c(-c2nc(-c3ccccc3)c(-c3cccs3)[nH]2)c1	84	–	–	–
COc1ccc(C(=O)N2CCOC2CNC(=O)C(=O)NCc2ccccn2)cc1 (centres undefined)	·	·	–	·
COc1cccc(-c2c(-c3cc(OC)cc(OC)c3)n(C)c3ccc(-c4cccc5[nH]ccc45)cc23)c1	–	–	–	–
CCOc1ccc(C(=O)Nc2cccc([N+](=O)[O-])c2)cc1Br	72	–	–	–
N#Cc1ccc(S(=O)(=O)N2CCN(Cc3cccs3)CC2)cc1	–	–	–	–
COc1ccc(-c2c(-c3ccc(OC)nc3)c3ccccc3n2C)cc1	77	–	–	–
CCC(C)c1ccccc1NC(=O)c1cc2cccc([N+](=O)[O-])c2[nH]1 (centres undefined)	·	·	–	–
Cc1cccc(C(=O)Oc2ccccc2/C=N/NC(=O)c2ccc(NC(=O)C(C)(C)C)cc2)c1	87	–	–	–
Cc1cc(/C=N/NC(=O)c2cccc([N+](=O)[O-])c2)c(C)n1-c1ccc(Cl)cc1Cl	89	–	–	–
N#CC(c1cccc(Cl)c1)c1ccc2c(C(F)(F)F)cc(C(F)(F)F)nc2n1 (centres undefined)	117.3	–	–	–
O=C(CN1C(=O)/C(=C/c2ccco2)SC1=S)NC1CCS(=O)(=O)C1 (centres undefined)	–	–	–	45
CN(CC(=O)Nc1ccc(Cl)c(Cl)c1)C(=O)C1CCCC1	–	67	–	–
CC(Oc1ccc(Cl)cc1Cl)C(=O)Nc1ccc2oc(-c3ccncc3)nc2c1 (centres undefined)	78	–	–	–
NC(=S)N/N=C/c1ccc(-c2ccccc2)o1	–	–	–	–
CCOc1ccc(NC(=O)NNC(=O)c2cc3ccccc3cc2O)cc1	81	–	–	–
CCOC(=O)/C=C/c1ccc2c(c1)S(=O)(=O)N(c1cccc(OC)c1)[C@H]2CC(=O)OCC	83	–	–	–
SMILES	SR-BI HDL uptake	SR-BI DiI-HDL act	Rin1 Abl inh	GRK2 aptamer HTS
CCOC(=O)C1(C)CCCN(C(=O)c2cc(C#N)cs2)C1 (centres undefined)	·	·	–	·
COc1cc(C(=O)NCCC(C)C)c([N+](=O)[O-])cc1OC	82	–	–	–
CCCCCn1c(N)c(-c2nc3ccccc3s2)c2c([N+](=O)[O-])nn(C)c(=O)c21	84	–	–	–
O=C(c1ccc(C(F)(F)F)cc1)C1CCCN(C(=O)CCn2cncn2)C1 (centres undefined)	–	–	–	–
Cc1cc(/C=C2\NC(=S)N(C)C2=O)ccc1N1CCCC1	–	–	–	–
COC1=C(N)C(=O)c2nc(-c3nc(C(=O)O)c(C)c(-c4ccc(OC)c(OC)c4O)c3N)ccc2C1=O	–	–	·	66.0
O=C(NCC(=O)N1CC=C(c2ccccc2)CC1)c1ccc(F)cc1	–	–	–	–
CC(C)(C)OC(=O)C[C@@H]1C/C=C\C[C@@H](CC(=O)NCCO)C(=O)N2CCC[C@H]2COC1=O	–	–	–	–
COc1ccc2cc(C(c3nnnn3C3CCCC3)N3CCCCCC3)c3nnnn3c2c1 (centres undefined)	–	–	–	–
CC1(C(=O)Nc2cnc3ccccc3c2)CCN1Cc1ccccc1OC(F)F (centres undefined)	·	·	–	·
Cc1cccc(-c2n[nH]c(=S)n2/N=C/c2ccc(C)o2)c1	–	–	–	47.0
Nc1ccn([C@@H]2O[C@H](CNCc3cccc(OC4CCCC4)c3)[C@@H](O)[C@H]2O)c(=O)n1	·	·	–	·
O=C(N/N=C/c1cccc([N+](=O)[O-])c1)c1ccc(COc2ccccc2-c2ccccc2)cc1	74	–	–	–
Cn1nnnc1SCC1=C(C(=O)O)N2C(=O)[C@@H](NC(=O)[C@H](O)c3ccccc3)[C@H]2SC1	–	–	–	52.0
Cc1ccc(NC(=O)N2CCc3ccccc3C2)c(C)c1	–	–	–	–
CC(/C=C/c1ccccc1)=N/NC(=O)c1cnccn1	–	–	–	–
CCCOc1cc(N(CC)CC)ccc1/C=C(/C#N)c1nc2ccc(C)cc2[nH]1	89.4	–	–	–
COc1ccc(C(=O)Nc2nc3c(s2)Cc2cc(OC)ccc2-3)cc1	87	–	–	–
CC(=O)Nc1cccc(/C(C)=N/NC(N)=S)c1	81.5	–	–	–
COc1ccc(NC(=O)CCC(=O)N(Cc2ccc(OC)c(OC)c2)c2nccs2)c(OC)c1	–	–	–	–
CCN(C(=O)c1ccc2c(Cl)c3c(nc2c1)CCC3)c1ccc(C)c(C)c1	86	–	–	–
Cc1ccc(NS(=O)(=O)c2cccc(C(=O)N/N=C/c3c(C)nn(-c4ccccc4)c3N3CCCC3)c2)c(C)c1	74	–	–	–
O=C(c1ccccc1)N1N=C(c2ccccc2)CC1c1ccccc1O (centres undefined)	–	–	–	–
COc1cc(OC)cc(-c2c(C#Cc3ccsc3)c3cc(-c4ccc5cc[nH]c5c4)ccc3n2C)c1	72	–	–	–
COc1ccc(CNC(=O)Nc2nnc([C@@H]3C[C@H](O)[C@@H](CO)O3)s2)cc1	·	·	–	·
SMILES	SR-BI HDL uptake	SR-BI DiI-HDL act	Rin1 Abl inh	GRK2 aptamer HTS
Cc1cccc(-n2c(SCC(=O)O)nc3sc4c(c3c2=O)CCC4)c1	–	–	–	–
NNC(=O)c1ccc(N2CCc3ccccc32)c([N+](=O)[O-])c1	79	–	–	–
O=C(Nc1ccc(O)c(C(=O)O)c1)c1cccc(NC(=O)c2ccco2)c1	–	–	–	–
Cc1[nH]n(-c2ccccc2)c(=O)c1N=Nc1ccccc1O	119	–	–	·
COc1ccc(CNC(=O)c2cc(-c3ccncc3)nc3c(C)cc(C)cc23)cc1OC	72	–	–	–
O=[N+]([O-])c1ccc(N/N=C/c2c[nH]c3ccccc23)c(S(=O)(=O)Nc2ccc(Cl)cc2)c1	94	–	–	–
